Reference: ChEMBL document CHEMBL1157586 (Bioorg Med Chem, 2010)
pIC50: −log10 of the molar value. Converted amounts (≈) assume the structure as drawn.

Key:
[1] = target: Fibroblast growth factor receptor 1 (Homo sapiens, UniProt P11362); assay: Inhibition of FGFR1 by scintillation proximity assay
[2] = target: Cyclin-dependent kinase 1/cyclin B1 (Homo sapiens, UniProt P06493); assay: Inhibition of CDK1/cyclin B; type: protein-complex assay
[3] = target: Mast/stem cell growth factor receptor Kit (Homo sapiens, UniProt P10721); assay: Inhibition of cKit by scintillation proximity assay
[4] = target: Cell division cycle 7-related protein kinase (Homo sapiens, UniProt O00311); assay: Inhibition of CDC7 by scintillation proximity assay
[5] = target: Tyrosine-protein kinase ABL1 (Homo sapiens, UniProt P00519); assay: Inhibition of c-ABL by scintillation proximity assay
[6] = Inhibition of STK2 by scintillation proximity assay
[7] = target: Cyclin-dependent kinase 2/cyclin A (Homo sapiens, UniProt P24941); assay: Inhibition of human CDK2/cyclin A expressed in Escherichia coli BL21 by scintillation proximity assay
[8] = target: Serine/threonine-protein kinase Nek6 (Homo sapiens, UniProt Q9HC98); assay: Inhibition of NEK6 by scintillation proximity assay
[9] = target: ALK tyrosine kinase receptor (Homo sapiens, UniProt Q9UM73); assay: Inhibition of ALK by scintillation proximity assay
[10] = Inhibition of PDGFR by scintillation proximity assay
[11] = target: Mitogen-activated protein kinase 1 (Homo sapiens, UniProt P28482); assay: Inhibition of ERK2
[12] = target: Vascular endothelial growth factor receptor 3 (Homo sapiens, UniProt P35916); assay: Inhibition of VEGFR3 by scintillation proximity assay
[13] = target: Cyclin-dependent kinase 2/cyclin E1 (Homo sapiens, UniProt P24941); assay: Inhibition of CDK2/cyclin E by scintillation proximity assay; type: protein-complex assay
Aurora kinase A = Aurora kinase A (Homo sapiens, UniProt O14965); assay: Inhibition of Aurora A by scintillation proximity assay
[14] = Inhibition of SULU1 by scintillation proximity assay
A2780 [15] = assay: Cell cycle arrest in human A2780 cells assessed as accumulation at S phase at 3 uM after 24 hrs by FACS analysis; type: functional
Procedure, shortened: (§1)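 A2780 cells (ECACC) seeded at 25000 cells/cm² in RPMI 1640, pH 7.4, with 10% FBS, 2 mM L-glutamine and penicillin–streptomycin, at 37 °C in 5% CO₂. After 24 h, treated for 24 h at 1 and 3 µM. Floating and trypsinised adherent cells pooled, PBS-washed, and DNA content analysed by flow cytometry.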

Insulin receptor = Insulin receptor (Homo sapiens, UniProt P06213); assay: Inhibition of IR by scintillation proximity assay
[16] = target: Protein kinase C alpha type (Homo sapiens, UniProt P17252); assay: Inhibition of PKCalpha by scintillation proximity assay
A2780 [17] = assay: Cell cycle arrest in human A2780 cells assessed as accumulation at G0/G1 phase at 3 uM after 24 hrs by FACS analysis; type: functional; procedure, shortened: as §1
A2780 [18] = assay: Cell cycle arrest in human A2780 cells assessed as accumulation at G2/M phase at 3 uM after 24 hrs by FACS analysis; type: functional; procedure, shortened: as §1
[19] = target: RAC-alpha serine/threonine-protein kinase (Homo sapiens, UniProt P31749); assay: Inhibition of AKT1
[20] = target: Glycogen synthase kinase-3 beta (Homo sapiens, UniProt P49841); assay: Inhibition of GSK3-beta by scintillation proximity assay
A2780 [21] = assay: Inhibition of cellular DNA synthesis in human A2780 cells assessed as BrdU incorporation into nuclear DNA at 3 uM after 24 hrs by Hoechst 33342 staining-based microscopic analysis; type: functional; set-up: scale not given: the % may be the effect or the level left
Procedure, shortened: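 A2780 human ovarian adenocarcinoma cells were seeded at 25000 cells/cm² in RPMI 1640 pH 7.4 with 10% FBS, 2 mM L-glutamine and penicillin–streptomycin. They were kept at 37 °C in 5% CO₂. After 24 h they were exposed to compound for 24 h. Floating and adherent cells were harvested with trypsin/EDTA, washed in PBS, and split for flow cytometry, immunoblot and BrdU incorporation.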

[22] = target: Serine/threonine-protein kinase PAK 4 (Homo sapiens, UniProt O96013); assay: Inhibition of PAK4 by scintillation proximity assay
[23] = target: Inhibitor of nuclear factor kappa-B kinase subunit beta (Homo sapiens, UniProt O14920); assay: Inhibition of IKK2 by scintillation proximity assay
A2780 [24] = assay: Antiproliferative activity against human A2780 cells after 72 hrs by CellTiter-Glo luminescence assay; settings: A2780, 72 h
[25] = Inhibition of NIM by scintillation proximity assay
[26] = target: Hepatocyte growth factor receptor (Homo sapiens, UniProt P08581)
[27] = Solubility in 5% dextrose solution; type: physicochemical
Aurora kinase B = Aurora kinase B (Homo sapiens, UniProt Q96GD4); assay: Inhibition of Aurora B by scintillation proximity assay
[28] = target: Serine/threonine-protein kinase PLK2 (Homo sapiens, UniProt Q9NYY3); assay: Inhibition of PLK2 by scintillation proximity assay
[29] = Inhibition of CK2 by scintillation proximity assay
[30] = target: Receptor-type tyrosine-protein kinase FLT3 (Homo sapiens, UniProt P36888); assay: Inhibition of FLT3 by scintillation proximity assay
[31] = Solubility at pH 7; type: physicochemical; settings: buffer
[32] = target: Insulin-like growth factor 1 receptor (Homo sapiens, UniProt P08069); assay: Inhibition of IGF1R by scintillation proximity assay
[33] = target: Tyrosine-protein kinase JAK2 (Homo sapiens, UniProt O60674); assay: Inhibition of JAK2 by scintillation proximity assay
[34] = target: Serine/threonine-protein kinase PLK1 (Homo sapiens, UniProt P53350); assay: Inhibition of PLK1
[35] = target: Vascular endothelial growth factor receptor 2 (Homo sapiens, UniProt P35968); assay: Inhibition of VEGFR2 by scintillation proximity assay
[36] = target: Serine/threonine-protein kinase Chk1 (Homo sapiens, UniProt O14757); assay: Inhibition of CHK1 by scintillation proximity assay
[37] = target: cAMP-dependent protein kinase catalytic subunit alpha (Homo sapiens, UniProt P17612); assay: Inhibition of PKAalpha by scintillation proximity assay
[38] = target: Proto-oncogene tyrosine-protein kinase receptor Ret (Homo sapiens, UniProt P07949); assay: Inhibition of RET by scintillation proximity assay
[39] = target: Mitogen-activated protein kinase 14 (Homo sapiens, UniProt Q16539); assay: Inhibition of p38alpha
[40] = target: MAP kinase-activated protein kinase 2 (Homo sapiens, UniProt P49137); assay: Inhibition of MAPKAPK2 by scintillation proximity assay
[41] = target: Cyclin-dependent kinase 5/CDK5 activator 1 (Homo sapiens, UniProt Q00535); assay: Inhibition of CDK5/p25 by scintillation proximity assay; type: protein-complex assay

Hepatocyte growth factor receptor, sequence (P08581 whole entry): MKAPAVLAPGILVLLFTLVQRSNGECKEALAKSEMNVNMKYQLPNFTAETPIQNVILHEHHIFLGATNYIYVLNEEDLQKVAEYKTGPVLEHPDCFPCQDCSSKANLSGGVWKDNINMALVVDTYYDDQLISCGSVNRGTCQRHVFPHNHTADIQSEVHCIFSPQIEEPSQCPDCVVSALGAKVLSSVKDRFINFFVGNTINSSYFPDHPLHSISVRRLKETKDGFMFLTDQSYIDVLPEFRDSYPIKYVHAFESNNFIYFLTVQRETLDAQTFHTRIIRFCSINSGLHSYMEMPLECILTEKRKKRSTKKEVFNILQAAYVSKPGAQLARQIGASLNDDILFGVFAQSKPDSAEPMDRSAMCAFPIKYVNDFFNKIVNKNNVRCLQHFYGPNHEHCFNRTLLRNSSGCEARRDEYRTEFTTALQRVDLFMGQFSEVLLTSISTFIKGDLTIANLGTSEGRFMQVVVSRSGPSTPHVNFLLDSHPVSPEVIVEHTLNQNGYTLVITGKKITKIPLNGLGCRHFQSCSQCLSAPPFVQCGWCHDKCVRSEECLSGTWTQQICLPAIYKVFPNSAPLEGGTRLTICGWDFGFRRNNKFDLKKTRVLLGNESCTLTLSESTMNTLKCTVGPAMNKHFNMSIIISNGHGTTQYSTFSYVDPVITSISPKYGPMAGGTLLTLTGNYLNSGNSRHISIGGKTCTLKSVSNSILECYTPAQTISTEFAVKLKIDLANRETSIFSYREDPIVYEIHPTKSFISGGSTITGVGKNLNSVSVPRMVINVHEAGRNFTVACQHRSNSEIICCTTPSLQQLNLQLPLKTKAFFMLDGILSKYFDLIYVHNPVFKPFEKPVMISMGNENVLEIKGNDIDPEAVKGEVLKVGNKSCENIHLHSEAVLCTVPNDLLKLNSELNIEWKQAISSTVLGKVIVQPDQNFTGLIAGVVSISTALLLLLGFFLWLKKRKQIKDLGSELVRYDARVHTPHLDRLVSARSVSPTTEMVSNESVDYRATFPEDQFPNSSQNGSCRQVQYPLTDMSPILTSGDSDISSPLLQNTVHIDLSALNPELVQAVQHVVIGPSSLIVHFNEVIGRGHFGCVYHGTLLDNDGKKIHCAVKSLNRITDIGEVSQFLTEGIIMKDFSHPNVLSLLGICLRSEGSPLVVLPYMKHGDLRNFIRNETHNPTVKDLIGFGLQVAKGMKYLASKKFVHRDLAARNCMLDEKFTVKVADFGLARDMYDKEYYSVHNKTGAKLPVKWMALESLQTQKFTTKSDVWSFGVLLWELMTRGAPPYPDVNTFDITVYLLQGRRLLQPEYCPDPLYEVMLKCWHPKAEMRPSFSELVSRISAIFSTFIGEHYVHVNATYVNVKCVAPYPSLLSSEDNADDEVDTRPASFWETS
Inhibitor of nuclear factor kappa-B kinase subunit beta, sequence (O14920 whole entry): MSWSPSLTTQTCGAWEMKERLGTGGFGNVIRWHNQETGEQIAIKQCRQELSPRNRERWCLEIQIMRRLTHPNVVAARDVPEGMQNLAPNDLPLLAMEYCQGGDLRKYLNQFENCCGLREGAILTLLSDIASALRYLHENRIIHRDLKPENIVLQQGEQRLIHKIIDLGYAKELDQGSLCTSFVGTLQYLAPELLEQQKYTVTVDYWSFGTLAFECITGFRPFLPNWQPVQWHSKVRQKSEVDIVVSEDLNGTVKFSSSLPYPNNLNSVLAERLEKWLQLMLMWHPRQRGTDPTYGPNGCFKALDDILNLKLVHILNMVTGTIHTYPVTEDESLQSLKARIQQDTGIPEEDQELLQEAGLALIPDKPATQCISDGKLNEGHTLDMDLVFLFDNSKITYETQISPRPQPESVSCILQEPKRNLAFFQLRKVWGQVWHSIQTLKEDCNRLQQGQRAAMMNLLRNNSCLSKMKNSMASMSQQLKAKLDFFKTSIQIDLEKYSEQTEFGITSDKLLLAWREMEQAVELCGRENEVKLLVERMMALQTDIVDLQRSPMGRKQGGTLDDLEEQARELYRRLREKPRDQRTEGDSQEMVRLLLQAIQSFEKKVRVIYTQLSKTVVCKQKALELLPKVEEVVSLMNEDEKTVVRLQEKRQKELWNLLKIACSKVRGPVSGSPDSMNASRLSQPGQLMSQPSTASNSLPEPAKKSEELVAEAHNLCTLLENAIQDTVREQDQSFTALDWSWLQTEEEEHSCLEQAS
Fibroblast growth factor receptor 1, sequence (P11362 whole entry): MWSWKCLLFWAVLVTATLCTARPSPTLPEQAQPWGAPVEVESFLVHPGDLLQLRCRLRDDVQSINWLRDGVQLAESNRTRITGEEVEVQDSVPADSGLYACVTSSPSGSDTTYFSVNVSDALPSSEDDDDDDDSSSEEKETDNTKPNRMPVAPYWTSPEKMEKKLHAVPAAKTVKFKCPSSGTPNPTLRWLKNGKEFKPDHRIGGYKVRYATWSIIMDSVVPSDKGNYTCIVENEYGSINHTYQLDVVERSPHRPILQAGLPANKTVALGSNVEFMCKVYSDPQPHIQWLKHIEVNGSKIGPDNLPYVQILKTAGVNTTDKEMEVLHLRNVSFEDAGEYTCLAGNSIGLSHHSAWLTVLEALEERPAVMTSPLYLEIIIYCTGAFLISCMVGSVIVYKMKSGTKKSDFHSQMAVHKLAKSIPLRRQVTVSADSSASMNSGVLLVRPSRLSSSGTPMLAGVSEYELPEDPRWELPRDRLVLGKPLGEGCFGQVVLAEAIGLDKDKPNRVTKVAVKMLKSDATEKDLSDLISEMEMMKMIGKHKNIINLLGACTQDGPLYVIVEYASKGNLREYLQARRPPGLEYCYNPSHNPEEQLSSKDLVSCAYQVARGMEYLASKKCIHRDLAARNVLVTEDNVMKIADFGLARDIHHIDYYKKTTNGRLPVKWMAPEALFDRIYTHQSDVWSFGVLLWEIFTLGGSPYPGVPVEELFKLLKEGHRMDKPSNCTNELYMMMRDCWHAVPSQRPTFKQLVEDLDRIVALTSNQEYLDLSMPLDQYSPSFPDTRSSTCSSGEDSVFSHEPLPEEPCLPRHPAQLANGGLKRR
Cell division cycle 7-related protein kinase, sequence (O00311 whole entry): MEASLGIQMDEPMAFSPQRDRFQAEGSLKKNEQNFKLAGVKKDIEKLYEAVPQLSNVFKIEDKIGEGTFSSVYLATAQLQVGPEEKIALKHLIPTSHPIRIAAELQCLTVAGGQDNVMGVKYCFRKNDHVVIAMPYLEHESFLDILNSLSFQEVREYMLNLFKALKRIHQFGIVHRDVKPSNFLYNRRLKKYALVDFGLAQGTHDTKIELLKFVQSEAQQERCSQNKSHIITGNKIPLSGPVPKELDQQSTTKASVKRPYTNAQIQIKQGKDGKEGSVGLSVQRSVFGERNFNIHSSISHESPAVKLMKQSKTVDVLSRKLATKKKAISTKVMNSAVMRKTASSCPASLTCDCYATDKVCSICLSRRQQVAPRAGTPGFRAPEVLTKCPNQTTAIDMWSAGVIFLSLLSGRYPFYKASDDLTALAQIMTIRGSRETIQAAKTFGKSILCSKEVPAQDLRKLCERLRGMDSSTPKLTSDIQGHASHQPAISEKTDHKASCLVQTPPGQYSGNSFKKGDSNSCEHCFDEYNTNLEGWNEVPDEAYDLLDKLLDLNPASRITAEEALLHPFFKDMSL
Vascular endothelial growth factor receptor 3, sequence (P35916 whole entry): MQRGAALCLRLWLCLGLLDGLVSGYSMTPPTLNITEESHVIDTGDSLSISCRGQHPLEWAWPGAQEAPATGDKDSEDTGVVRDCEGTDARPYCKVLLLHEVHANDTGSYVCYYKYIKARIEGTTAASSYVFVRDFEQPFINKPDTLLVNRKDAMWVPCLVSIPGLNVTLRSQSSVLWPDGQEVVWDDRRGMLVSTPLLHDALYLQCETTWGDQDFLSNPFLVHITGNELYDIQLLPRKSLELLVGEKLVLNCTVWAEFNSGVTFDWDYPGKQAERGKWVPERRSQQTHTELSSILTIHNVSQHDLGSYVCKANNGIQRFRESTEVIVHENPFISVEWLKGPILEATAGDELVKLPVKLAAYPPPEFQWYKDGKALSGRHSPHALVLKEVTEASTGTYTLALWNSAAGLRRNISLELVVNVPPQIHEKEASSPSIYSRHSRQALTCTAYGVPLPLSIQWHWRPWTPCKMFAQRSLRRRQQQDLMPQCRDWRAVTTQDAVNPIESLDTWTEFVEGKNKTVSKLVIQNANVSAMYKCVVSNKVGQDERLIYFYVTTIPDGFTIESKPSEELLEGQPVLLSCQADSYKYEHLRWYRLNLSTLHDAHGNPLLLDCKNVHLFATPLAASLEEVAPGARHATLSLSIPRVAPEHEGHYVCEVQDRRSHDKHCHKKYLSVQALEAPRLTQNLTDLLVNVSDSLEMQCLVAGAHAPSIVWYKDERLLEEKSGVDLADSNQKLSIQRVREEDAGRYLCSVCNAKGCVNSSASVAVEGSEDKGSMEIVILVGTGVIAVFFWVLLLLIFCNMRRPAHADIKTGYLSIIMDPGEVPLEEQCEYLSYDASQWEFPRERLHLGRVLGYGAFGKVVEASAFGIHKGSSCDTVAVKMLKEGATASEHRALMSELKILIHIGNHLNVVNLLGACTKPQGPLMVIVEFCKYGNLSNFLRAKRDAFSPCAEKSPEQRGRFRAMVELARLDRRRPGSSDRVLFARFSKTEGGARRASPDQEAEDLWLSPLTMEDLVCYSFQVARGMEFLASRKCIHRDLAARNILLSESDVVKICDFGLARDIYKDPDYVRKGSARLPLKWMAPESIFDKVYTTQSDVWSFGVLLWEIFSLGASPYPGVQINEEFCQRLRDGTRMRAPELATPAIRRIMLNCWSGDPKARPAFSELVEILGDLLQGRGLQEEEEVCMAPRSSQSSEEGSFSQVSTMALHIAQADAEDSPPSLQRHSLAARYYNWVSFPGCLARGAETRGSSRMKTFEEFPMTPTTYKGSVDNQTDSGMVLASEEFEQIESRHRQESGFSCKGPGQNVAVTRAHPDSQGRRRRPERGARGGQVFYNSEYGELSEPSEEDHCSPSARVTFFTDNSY

Work on CC(C)(C)C(=O)N1Cc2c(NC(=O)c3cc(F)cc(F)c3)n[nH]c2C1(C)C yielded a pIC50 [1] of under 5.00, a pIC50 [2] of 6.35 and a pIC50 [3] of under 5.00. The pIC50 [4] was under 5.00, the pIC50 [5] was under 5.00 and the pIC50 [6] was under 5.00. It also gave a pIC50 [7] of 7.22, a pIC50 [8] of under 5.00 and a pIC50 [9] of under 5.00. It also gave a pIC50 [10] of under 5.00, a pIC50 [11] of under 5.00 and a pIC50 [12] of under 5.00. The pIC50 [13] was 7.05, the pIC50 (Aurora kinase A) was under 5.00 and the pIC50 [14] was under 5.00. For the same compound, the Activity (A2780 [15]) was -52%, the pIC50 (Insulin receptor) was under 5.00 and the pIC50 [16] was under 5.00. The Activity (A2780 [17]) was 22%, the Activity (A2780 [18]) was 26% and the pIC50 [19] was under 5.00. The pIC50 [20] was 5.44, the Activity (A2780 [21]) was -96% and the pIC50 [22] was under 5.00. It also gave a pIC50 [23] of under 5.00, a pIC50 (A2780 [24]) of 6.51 and a pIC50 [25] of under 5.00. The pIC50 [26] was under 5.00, the solubility [27] was 3400 µg/mL (≈ 9.03 mM) and the pIC50 (Aurora kinase B) was under 5.00. For the same compound, the pIC50 [28] was under 5.00, the pIC50 [29] was under 5.00 and the pIC50 [30] was under 5.00. For the same compound, the solubility [31] was 186 µM (≈ 70 µg/mL), the pIC50 [32] was under 5.00 and the pIC50 [33] was under 5.00. For the same compound, the pIC50 [34] was under 5.00, the pIC50 [35] was under 5.00 and the pIC50 [36] was under 5.00. For the same compound, the pIC50 [37] was under 5.00, the pIC50 [38] was under 5.00 and the pIC50 [39] was under 5.00. It also gave a pIC50 [40] of under 5.00 and a pIC50 [41] of 6.85.
